Measurements as given in ChEMBL document CHEMBL1275408, “A chemical genomic screen in Saccharomyces cerevisiae reveals a role for diphthamidation of translation elongation factor 2 in inhibition of protein synthesis by sordarin” (2008).
The source made the active and inactive calls. The calls are words filed in the database; no cut-off is given here.

Key:
Saccharomyces cerevisiae [1] = experiment: Antifungal activity against Saccharomyces cerevisiae BY4741 harboring ADY3 YDL239C mutant gene by spectrophotometry; assay type: functional
In short: (§1)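 Screen of BY4741 KanMX4 deletion strains pre-grown 3 days at 28°C in YPD with G418 (150 mg/liter), then pinned into liquid SC containing GM193663. The sensitivity screen used 2 ng/ml; the resistance screen used 62.5 ng/ml, with validation at 62.5, 125 and 500 ng/ml. OD595 was read every 24 h over 5 days at 28°C. Growth was scored relative to wild type and to drug-free controls. Retests were at least in duplicate.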

Saccharomyces cerevisiae [2] = experiment: Antifungal activity against Saccharomyces cerevisiae BY4741 harboring COQ1 YBR003W mutant gene by spectrophotometry; assay type: functional; in short: as §1
Saccharomyces cerevisiae [3] = experiment: Antifungal activity against Saccharomyces cerevisiae BY4741 harboring RBS1 YDL189W mutant gene by spectrophotometry; assay type: functional
In short: (§2)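 Haploid MATa BY4741 KanMX4 deletion strains pinned from frozen stocks into YPD + G418 (150 mg/liter), grown 3 days at 28°C to confluence, then pin-replicated into SC liquid with no drug or sordarin derivative GM193663 (2 ng/ml sensitivity; 62.5 ng/ml resistance). 28°C, OD595 read every 24 h for 5 days; growth scored relative to wild type on same plate and to untreated mutant.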

Saccharomyces cerevisiae [4] = experiment: Antifungal activity against Saccharomyces cerevisiae BY4741 harboring QRI5 YLR204W mutant gene by spectrophotometry; assay type: functional; in short: as §2
Saccharomyces cerevisiae [5] = experiment: Antifungal activity against Saccharomyces cerevisiae BY4741 harboring MGT1 YDL200C mutant gene by spectrophotometry; assay type: functional; in short: as §1
Saccharomyces cerevisiae [6] = experiment: Antifungal activity against Saccharomyces cerevisiae BY4741 harboring SHU2 YDR078C mutant gene by spectrophotometry; assay type: functional; in short: as §2
Saccharomyces cerevisiae [7] = experiment: Antifungal activity against Saccharomyces cerevisiae BY4741 harboring DJP1 YIR004W mutant gene by spectrophotometry; assay type: functional; in short: as §1
Saccharomyces cerevisiae [8] = experiment: Antifungal activity against Saccharomyces cerevisiae BY4741 harboring LYS14 YDR034C mutant gene by spectrophotometry; assay type: functional; in short: as §1
Saccharomyces cerevisiae [9] = experiment: Antifungal activity against Saccharomyces cerevisiae BY4741 harboring ARO3 YDR035W mutant gene by spectrophotometry; assay type: functional; in short: as §1
Saccharomyces cerevisiae [10] = experiment: Antifungal activity against Saccharomyces cerevisiae BY4741 harboring BUD9 YGR041W mutant gene by spectrophotometry; assay type: functional; in short: as §1
Saccharomyces cerevisiae [11] = experiment: Antifungal activity against Saccharomyces cerevisiae BY4741 harboring ECM3 YOR092W mutant gene by spectrophotometry; assay type: functional; in short: as §1
Saccharomyces cerevisiae [12] = experiment: Antifungal activity against Saccharomyces cerevisiae BY4741 harboring SBE2 YDR351W mutant gene by spectrophotometry; assay type: functional; in short: as §2
Saccharomyces cerevisiae [13] = experiment: Antifungal activity against Saccharomyces cerevisiae BY4741 harboring UBX3 YDL091C mutant gene by spectrophotometry; assay type: functional; in short: as §2
Saccharomyces cerevisiae [14] = experiment: Antifungal activity against Saccharomyces cerevisiae BY4741 harboring DOC1 YGL240W mutant gene by spectrophotometry; assay type: functional; in short: as §1
Saccharomyces cerevisiae [15] = experiment: Antifungal activity against Saccharomyces cerevisiae BY4741 harboring NAT3 YPR131C mutant gene by spectrophotometry; assay type: functional; in short: as §2
Saccharomyces cerevisiae [16] = experiment: Antifungal activity against Saccharomyces cerevisiae BY4741 harboring STE1 YDR410C mutant gene by spectrophotometry; assay type: functional; in short: as §2
Saccharomyces cerevisiae [17] = experiment: Antifungal activity against Saccharomyces cerevisiae BY4741 harboring MRPL24 YMR193W mutant gene by spectrophotometry; assay type: functional; in short: as §2
Saccharomyces cerevisiae [18] = experiment: Antifungal activity against Saccharomyces cerevisiae BY4741 harboring MRP20 YDR405W mutant gene by spectrophotometry; assay type: functional; in short: as §1
Saccharomyces cerevisiae [19] = experiment: Antifungal activity against Saccharomyces cerevisiae BY4741 harboring RSM19 YNR037C mutant gene by spectrophotometry; assay type: functional; in short: as §2
Saccharomyces cerevisiae [20] = experiment: Antifungal activity against Saccharomyces cerevisiae BY4741 harboring RPS4A YJR145C mutant gene by spectrophotometry; assay type: functional; in short: as §2
Saccharomyces cerevisiae [21] = experiment: Antifungal activity against Saccharomyces cerevisiae BY4741 harboring RPL12B YDR418W mutant gene by spectrophotometry; assay type: functional; in short: as §2
Saccharomyces cerevisiae [22] = experiment: Antifungal activity against Saccharomyces cerevisiae BY4741 harboring DPH5 YLR172C mutant gene by spectrophotometry; assay type: functional; in short: as §1
Saccharomyces cerevisiae [23] = experiment: Antifungal activity against Saccharomyces cerevisiae BY4741 harboring JJJ3/DPH4 YJR097W mutant gene by spectrophotometry; assay type: functional; in short: as §1
Saccharomyces cerevisiae [24] = experiment: Antifungal activity against Saccharomyces cerevisiae BY4741 harboring ATP1 YBL099W mutant gene assessed as reduction in fungal growth at 2 ng/ml by spectrophotometry; assay type: functional, organism-based
In short: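 Haploid BY4741 KanMX4 deletion strains pre-grown in YPD with G418 (150 mg/liter) for 3 days at 28°C. They were then pin-replicated into liquid SC with sordarin derivative GM193663 at 2 ng/ml, or without drug. Plates were incubated at 28°C and OD595 read every 24 h for 5 days. Growth was scored against wild type on the same plate and against the drug-free mutant. Hits were retested at least in duplicate.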

Saccharomyces cerevisiae [25] = experiment: Antifungal activity against Saccharomyces cerevisiae BY4741 assessed as reduction in fungal growth up to 500 ng/ml for 72 hrs by spectrophotometry; assay type: functional, organism-based
In short: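 BY4741 grown overnight in SC (synthetic complete) medium, then inoculated into microtiter wells of SC medium containing successive twofold dilutions of sordarin starting at 500 ng/ml (range 0–500 ng/ml). Cultures incubated at 28°C, and growth followed as a growth inhibition curve.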

Saccharomyces cerevisiae [26] = experiment: Antifungal activity against Saccharomyces cerevisiae BY4741 harboring deletion mutation in dph2 gene at 100 ng/ml by plate assay; assay type: functional, organism-based
In short: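 Spot test on solid SC glucose plates with or without 100 ng/ml sordarin. Drops of 10^5 cells plus 10-fold serial dilutions of each dph deletion strain were spotted alongside the parental strain. Plates were incubated at 28°C for 6 days and imaged every 24 h.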

Saccharomyces cerevisiae [27] = experiment: Antifungal activity against Saccharomyces cerevisiae BY4741 harboring RMD9 YGL107C mutant gene by spectrophotometry; assay type: functional; in short: as §2
Saccharomyces cerevisiae [28] = experiment: Antifungal activity against Saccharomyces cerevisiae BY4741 harboring YLR125W mutation in unknown gene by spectrophotometry; assay type: functional
In short: (§3)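 Deletion strains from the nonessential haploid MATa BY4741 collection (KanMX4 replacement) were grown in YPD with G418 at 28°C for 3 days, then pinned into liquid SC with or without sordarin derivative GM193663 (2 ng/ml for sensitivity, 62.5 ng/ml for resistance). Cultures were kept at 28°C and read at OD595 every 24 h for 5 days. Growth was scored against wild type on the same plate and against the drug-free control. Hits were retested at least in duplicate.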

Saccharomyces cerevisiae [29] = experiment: Antifungal activity against Saccharomyces cerevisiae BY4741 harboring YDL062W mutation in unknown gene by spectrophotometry; assay type: functional; in short: as §2
Saccharomyces cerevisiae [30] = experiment: Antifungal activity against Saccharomyces cerevisiae BY4741 harboring LDB17 YDL146W mutant gene by spectrophotometry; assay type: functional; in short: as §1
Saccharomyces cerevisiae [31] = experiment: Antifungal activity against Saccharomyces cerevisiae BY4741 harboring YLR202C mutation in unknown gene by spectrophotometry; assay type: functional; in short: as §3
Saccharomyces cerevisiae [32] = experiment: Antifungal activity against Saccharomyces cerevisiae BY4741 harboring YLR143W mutation in unknown gene by spectrophotometry; assay type: functional; in short: as §3
Saccharomyces cerevisiae [33] = experiment: Antifungal activity against Saccharomyces cerevisiae BY4741 harboring YBR141C mutation in unknown gene by spectrophotometry; assay type: functional; in short: as §2
Saccharomyces cerevisiae [34] = experiment: Antifungal activity against Saccharomyces cerevisiae BY4741 harboring MOH1 YBL049W mutant gene by spectrophotometry; assay type: functional; in short: as §1
Saccharomyces cerevisiae [35] = experiment: Antifungal activity against Saccharomyces cerevisiae BY4741 harboring DAL7 YIR031C mutant gene by spectrophotometry; assay type: functional; in short: as §1

## CO[C@H]1[C@@H](O)[C@H](O)[C@H](OC[C@@]23C[C@@H]4[C@H](C)CC[C@H]4[C@@]4(C=O)CC2C=C(C(C)C)[C@@]34C(=O)O)O[C@@H]1C [SORDARIN]
Saccharomyces cerevisiae [1]
  MIC: > 0.0625 µg/mL
Saccharomyces cerevisiae [2]
  MIC: > 0.5 µg/mL
Saccharomyces cerevisiae [3]
  MIC: > 0.5 µg/mL
Saccharomyces cerevisiae [4]
  MIC: > 0.125 µg/mL
Saccharomyces cerevisiae [5]
  MIC: > 0.125 µg/mL
Saccharomyces cerevisiae [6]
  MIC: > 0.5 µg/mL
Saccharomyces cerevisiae [7]
  MIC: > 0.5 µg/mL
Saccharomyces cerevisiae [8]
  MIC: > 0.5 µg/mL
Saccharomyces cerevisiae [9]
  MIC: > 0.5 µg/mL
Saccharomyces cerevisiae [10]
  MIC: > 0.125 µg/mL
Saccharomyces cerevisiae [11]
  MIC: > 0.125 µg/mL
Saccharomyces cerevisiae [12]
  MIC: > 0.5 µg/mL
Saccharomyces cerevisiae [13]
  MIC: > 0.5 µg/mL
Saccharomyces cerevisiae [14]
  MIC: > 0.5 µg/mL
Saccharomyces cerevisiae [15]
  MIC: > 0.0625 µg/mL
Saccharomyces cerevisiae [16]
  MIC: > 0.125 µg/mL
Saccharomyces cerevisiae [17]
  MIC: > 0.125 µg/mL
Saccharomyces cerevisiae [18]
  MIC: > 0.5 µg/mL
Saccharomyces cerevisiae [19]
  MIC: > 0.5 µg/mL
Saccharomyces cerevisiae [20]
  MIC: > 0.0625 µg/mL
Saccharomyces cerevisiae [21]
  MIC: > 0.5 µg/mL
Saccharomyces cerevisiae [22]
  MIC: > 0.5 µg/mL
Saccharomyces cerevisiae [23]
  MIC: > 0.125 µg/mL
Saccharomyces cerevisiae [24]
  Activity: Active
Saccharomyces cerevisiae [25]
  Activity: Active
Saccharomyces cerevisiae [26]
  MIC: inactive
Saccharomyces cerevisiae [27]
  MIC: > 0.125 µg/mL
Saccharomyces cerevisiae [28]
  MIC: > 0.125 µg/mL
Saccharomyces cerevisiae [29]
  MIC: > 0.125 µg/mL
Saccharomyces cerevisiae [30]
  MIC: > 0.125 µg/mL
Saccharomyces cerevisiae [31]
  MIC: > 0.5 µg/mL
Saccharomyces cerevisiae [32]
  MIC: > 0.5 µg/mL
Saccharomyces cerevisiae [33]
  MIC: > 0.5 µg/mL
Saccharomyces cerevisiae [34]
  MIC: > 0.5 µg/mL
Saccharomyces cerevisiae [35]
  MIC: > 0.125 µg/mL
